Measurements: ChEMBL document CHEMBL1128437, “Derivatives of 17-phenyl-18,19,20-trinorprostaglandin F2 alpha isopropyl ester: potential antiglaucoma agents” (J Med Chem, 1995)

Columns and labels:
[1] = species on record: Felis catus; assay: Concentration giving half-maximal contraction of the cat iris sphincter muscle was determined in vitro; format: functional; conditions: Felis catus, Sphincter muscle
Procedure, shortened: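 Compounds were tested as hydrolysed free acids on isolated cat iris sphincter in organ baths. Bath solution was bicarbonate physiological saline with glucose plus indomethacin 2.8 × 10⁻⁶ M, atropine 10⁻⁷ M and propranolol 10⁻⁶ M. Resting tension was 150 mg, with at least 30 min equilibration. Cumulative dosing was at 5–10 min intervals. Isometric contraction was normalised to each tissue's maximum, averaged over four preparations, and fitted with a Hill equation for EC50.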

[2] = species on record: Felis catus; assay: The maximal difference in Intraocular Pressure (IOP) between treated and control eyes. The effect was tested in cats at a dose of 1.0 (ug/eye); format: functional
Procedure, shortened: (§1)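 Domestic female cats, 2–3 kg, trained for IOP measurement. One eye received a topical drop (20 µL) of drug in 0.9% NaCl with 0.5% polysorbate 80; the other eye received vehicle. IOP was read by pneumatonometer under oxibuprocain local anaesthesia before dosing and at 1, 3, 6 and 23 h. The maximal treated-minus-control difference was taken. Area between curves is the treated-eye AUC minus control-eye AUC, per animal.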

[3] = species on record: Felis catus; assay: The maximal difference in Intraocular Pressure (IOP) between treated and control eyes. The effect was tested in cats at a dose of 10.0 (ug/eye); format: functional; procedure, shortened: as §1
[4] = species on record: Felis catus; assay: The maximal difference in Intraocular Pressure (IOP) between treated and control eyes. The effect was tested in cats at a dose of 3.0 (ug/eye); format: functional; procedure, shortened: as §1
[5] = species on record: Felis catus; assay: The mean ocular irritation in the treated eyes. An arbitrary scale of from 0 to 3 was used, 0 indicates absence of irritation and 3 complete closure of the lids. The effect was tested in cats at a dose of 1.0 (ug/eye); format: functional
Procedure, shortened: (§2)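 Ocular irritation was scored in the treated eye of trained female cats, 2–3 kg. Drug was given as one topical 20 µL drop in 0.9% NaCl with 0.5% polysorbate 80. The contralateral eye got vehicle only.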

[6] = species on record: Felis catus; assay: The mean ocular irritation in the treated eyes. An arbitrary scale of from 0 to 3 was used, 0 indicates absence of irritation and 3 complete closure of the lids. The effect was tested in cats at a dose of 10.0 (ug/eye); format: functional; procedure, shortened: as §2
[7] = species on record: Felis catus; assay: The mean ocular irritation in the treated eyes. An arbitrary scale of from 0 to 3 was used, 0 indicates absence of irritation and 3 complete closure of the lids. The effect was tested in cats at a dose of 3.0 (ug/eye); format: functional; procedure, shortened: as §2
[8] = species on record: Felis catus; assay: The maximal difference in […] pupil diameter between treated and control eyes. The effect was tested in cats at a dose of 1.0 (ug/eye); format: functional
Procedure, shortened: (§3)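 Trained female cats, 2–3 kg, were dosed unilaterally with one 20 µL topical drop of drug in 0.9% NaCl/0.5% polysorbate 80, with vehicle in the contralateral eye. Horizontal pupil diameter was measured with a millimetre ruler under constant 10 lux illumination before dosing and at 1, 3, 6 and 23 h. Reported as maximal treated–control difference or as area between curves, per animal.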

[9] = species on record: Felis catus; assay: The maximal difference in […] pupil diameter between treated and control eyes. The effect was tested in cats at a dose of 10.0 (ug/eye); format: functional; procedure, shortened: as §3
[10] = species on record: Felis catus; assay: The maximal difference in […] pupil diameter between treated and control eyes. The effect was tested in cats at a dose of 3.0 (ug/eye); format: functional; procedure, shortened: as §3
[11] = species on record: Felis catus; assay: The mean area between curves for Intraocular Pressure (IOP) measured in treated and control eyes. The effect was tested in cats at a dose of 1.0 (ug/eye); format: functional; procedure, shortened: as §1
[12] = species on record: Felis catus; assay: The mean area between curves for Intraocular Pressure (IOP) measured in treated and control eyes. The effect was tested in cats at a dose of 3.0 (ug/eye); format: functional; procedure, shortened: as §1
[13] = species on record: Felis catus; assay: The mean area between curves for pupil diameter between treated and control eyes. The effect was tested in cats at a dose of 1.0 (ug/eye); format: functional; procedure, shortened: as §3
[14] = species on record: Felis catus; assay: The mean area between curves for pupil diameter between treated and control eyes. The effect was tested in cats at a dose of 10.0 (ug/eye); format: functional; procedure, shortened: as §3
[15] = species on record: Felis catus; assay: The mean area between curves for pupil diameter between treated and control eyes. The effect was tested in cats at a dose of 3.0 (ug/eye); format: functional; procedure, shortened: as §3
[16] = tested on: Monkey; assay: The mean area between curves for Intraocular Pressure (IOP) measured in treated and control eyes. The effect was tested in monkey at a dose of 3.0 (ug/eye); format: functional, Cercopithecidae
Procedure, shortened: (§4)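 Cynomolgus monkeys trained for IOP measurement were sedated with ketamine (2–3 mg/kg) for transport and seated in restraint chairs under oxibuprocain local anaesthesia. One eye received a 10 µL drop of drug in 0.9% NaCl/0.5% polysorbate 80; the fellow eye received vehicle. IOP was read by pneumatonometer calibrated for monkey eyes before dosing and at 1, 2, 4 and 6 h. Matched-pair t test, n = 6.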

[17] = tested on: Monkey; assay: The maximal difference in Intraocular Pressure (IOP) measured in treated and control eyes. The effect was tested in monkey at a dose of 1.0 (ug/eye); format: functional, Cercopithecidae; procedure, shortened: as §4
[18] = tested on: Monkey; assay: The mean area between curves for Intraocular Pressure (IOP) measured in treated and control eyes. The effect was tested in monkey at a dose of 1.0 (ug/eye); format: functional, Cercopithecidae; procedure, shortened: as §4
[19] = tested on: Monkey; assay: The maximal difference in Intraocular Pressure (IOP) measured in treated and control eyes. The effect was tested in monkey at a dose of 3.0 (ug/eye); format: functional, Cercopithecidae; procedure, shortened: as §4
[20] = species on record: Felis catus; assay: The mean area between curves for Intraocular Pressure (IOP) measured in treated and control eyes. The effect was tested in cats at a dose of 10.0 (ug/eye); format: functional; procedure, shortened: as §1
[21] = species on record: Oryctolagus cuniculus; assay: The maximal difference in conjunctival hyperemia between treated and control eyes. The effect was tested in rabbit at a dose of 0.5 (ug/eye)
[22] = species on record: Oryctolagus cuniculus; assay: The mean area between curves for conjunctival hyperemia between treated and control eyes. The effect was tested in rabbit at a dose of 0.5 (ug/eye)
[23] = species on record: Oryctolagus cuniculus; assay: The maximal difference in conjunctival hyperemia between treated and control eyes. The effect was tested in rabbit at a dose of 0.1 (ug/eye)
[24] = species on record: Oryctolagus cuniculus; assay: The mean area between curves for conjunctival hyperemia between treated and control eyes. The effect was tested in rabbit at a dose of 0.1 (ug/eye)
[25] = tested on: Monkey; assay: The mean area between curves for Intraocular Pressure (IOP) measured in treated and control eyes. The effect was tested in monkey at a dose of 10.0 (ug/eye); format: functional, Cercopithecidae; procedure, shortened: as §4
[26] = tested on: Monkey; assay: The maximal difference in Intraocular Pressure (IOP) measured in treated and control eyes. The effect was tested in monkey at a dose of 10.0 (ug/eye); format: functional, Cercopithecidae; procedure, shortened: as §4

| SMILES | EC50 [1] [nM] | Imax [2] [mmHg] | Imax [3] [mmHg] | Imax [4] [mmHg] | Irritation [5] [arbitrary units] | Irritation [7] [arbitrary units] | Pmax [8] [mm] | Pmax [9] [mm] | Pmax [10] [mm] | I ABC [11] | I ABC [12] | P ABC [13] | P ABC [14] | P ABC [15] | I ABC [16] | Imax [19] [mmHg] | I ABC [20] | Hmax [21] | H ABC [22] | other results |
| --- | --- | --- | --- | --- | --- | --- | --- | --- | --- | --- | --- | --- | --- | --- | --- | --- | --- | --- | --- | --- |
| Cc1ccc(CCC(O)/C=C/[C@@H]2[C@@H](C/C=C\CCCC(=O)O)[C@@H](O)C[C@H]2O)cc1 (stereo partly drawn) | 40 |  |  |  |  |  |  |  |  |  |  |  |  |  |  |  |  |  |  |  |
| Cc1cccc(CC[C@H](O)/C=C/[C@@H]2[C@@H](C/C=C\CCCC(=O)OC(C)C)[C@@H](O)C[C@H]2O)c1 |  | -1 | 2.3 | 1.2 | 0.3 | 0.1 | < -6.8 | < -8.8 | < -8.3 | -17 | 8 | <-85 | <-149 | <-122 | -0.1 | <-0.6 | 14.1 | <1.6 | <4.9 | Irritation [6]: 0 arbitrary units; Imax [17]: <-2.5 mmHg; I ABC [18]: -3.6 |
| CC(C)OC(=O)CCC/C=C\C[C@@H]1[C@@H](/C=C/[C@@H](O)CCc2ccc(Br)cc2)[C@H](O)C[C@@H]1O |  | 0.3 | <-3 |  | 0 |  | < -1.5 | < -6 |  | 3.4 |  | -18.1 | -80 |  |  |  | <-25 | <0.5 | 1.2 | Irritation [6]: 0.3 arbitrary units; Hmax [23]: <1.1; H ABC [24]: <2.2 |
| O=C(O)CCC/C=C\C[C@@H]1[C@@H](/C=C/C(O)CCc2ccccc2)[C@H](O)C[C@@H]1O (stereo partly drawn) | 0.71 |  |  |  |  |  |  |  |  |  |  |  |  |  |  |  |  |  |  |  |
| CC(C)OC(=O)CCC/C=C\C[C@@H]1[C@@H](/C=C/[C@H](O)CCc2cccc(Br)c2)[C@H](O)C[C@@H]1O |  | <1.2 |  | -2 | 0 | 0 | < -3.8 |  | < -5.3 | 0.2 | -6.2 | <-50.3 |  | <-71 | -6 | -1.4 |  | <1.2 | <2 |  |
| Cc1ccc(CC[C@H](O)/C=C/[C@@H]2[C@@H](C/C=C\CCCC(=O)OC(C)C)[C@@H](O)C[C@H]2O)cc1 |  | -1 |  | -1.3 | 0.2 | 0 | < -3.5 |  | < -6 | -4.3 | -28 | <-46 |  | <-73 | -3.8 | <-1.6 |  | <1.5 | 4.4 | I ABC [25]: -3.5; Imax [26]: -1.5 mmHg |
| CC(C)OC(=O)CCC/C=C\C[C@@H]1[C@@H](/C=C/[C@H](O)CCc2ccc(-c3ccccc3)cc2)[C@H](O)C[C@@H]1O |  | <-1 | -0.3 |  |  |  | 0.5 | < -0.8 |  | -8.3 |  | 1.8 | -3.8 |  |  |  | -2 | <0.5 | 0.7 |  |
| O=C(O)CCC/C=C\C[C@@H]1[C@@H](/C=C/[C@@H](O)CCc2ccc(Br)cc2)[C@H](O)C[C@@H]1O | 35 |  |  |  |  |  |  |  |  |  |  |  |  |  |  |  |  |  |  |  |
